Results from ChEMBL document CHEMBL1152173, “Synthesis and in vitro evaluation of the antifungal activities of dihydropyrimidinones” (2008).
Values after ≈ are worked out from the molar mass of the structure shown. Active and inactive are the calls of the source. No cut-off for these calls is given here.

What was measured:
Trichoderma hamatum [1] = test: Antifungal activity against Trichoderma hamatum assessed as radial growth at 1% after 72 hrs by poison food technique of Flack relative to control; assay type: functional
Aspergillus niger [2] = test: Antifungal activity against Aspergillus niger assessed as radial growth at 1% after 48 hrs by poison food technique of Flack relative to control; assay type: functional
Trichoderma hamatum [3] = test: Antifungal activity against Trichoderma hamatum assessed as radial growth at 5% after 48 hrs by poison food technique of Flack relative to control; assay type: functional
In short: (§1)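 Acetone stock added to molten sterilized PDA to final 0.5–7%, plated in 90 mm dishes with compound-free plates as control. Each plate was inoculated with a 9 mm disc from a 4-day-old culture, incubated at 25 ± 1 °C, and colony diameter measured at 24 h intervals. % inhibition = (control − treatment)/control × 100; three replicates averaged.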

Aspergillus niger [4] = test: Antifungal activity against Aspergillus niger assessed as radial growth at 5% after 72 hrs by poison food technique of Flack relative to control; assay type: functional
Trichoderma hamatum [5] = test: Antifungal activity against Trichoderma hamatum assessed as radial growth at 7% after 24 hrs by poison food technique of Flack relative to control; assay type: functional; in short: as §1
Trichoderma koningii [6] = test: Antifungal activity against Trichoderma koningii assessed as radial growth at 7% after 72 hrs by poison food technique of Flack relative to control; assay type: functional; in short: as §1
Aspergillus niger [7] = test: Antifungal activity against Aspergillus niger assessed as radial growth at 7% after 72 hrs by poison food technique of Flack relative to control; assay type: functional
Trichoderma hamatum [8] = test: Antifungal activity against Trichoderma hamatum assessed as radial growth at 3% after 48 hrs by poison food technique of Flack relative to control; assay type: functional
Aspergillus niger [9] = test: Antifungal activity against Aspergillus niger assessed as radial growth at 7% after 48 hrs by poison food technique of Flack relative to control; assay type: functional
Trichoderma koningii [10] = test: Antifungal activity against Trichoderma koningii assessed as radial growth at 3% after 72 hrs by poison food technique of Flack relative to control; assay type: functional; in short: as §1
Aspergillus niger [11] = test: Antifungal activity against Aspergillus niger assessed as radial growth at 5% after 24 hrs by poison food technique of Flack relative to control; assay type: functional
Trichoderma koningii [12] = test: Antifungal activity against Trichoderma koningii assessed as radial growth at 3% after 48 hrs by poison food technique of Flack relative to control; assay type: functional; in short: as §1
Aspergillus niger [13] = test: Antifungal activity against Aspergillus niger assessed as radial growth at 3% after 48 hrs by poison food technique of Flack relative to control; assay type: functional
Aspergillus niger [14] = test: Antifungal activity against Aspergillus niger assessed as radial growth at 5% after 48 hrs by poison food technique of Flack relative to control; assay type: functional
Trichoderma koningii [15] = test: Antifungal activity against Trichoderma koningii assessed as radial growth at 1% after 72 hrs by poison food technique of Flack relative to control; assay type: functional; in short: as §1
Aspergillus niger [16] = test: Antifungal activity against Aspergillus niger assessed as radial growth at 3% after 72 hrs by poison food technique of Flack relative to control; assay type: functional
Aspergillus niger [17] = test: Antifungal activity against Aspergillus niger assessed as radial growth at 0.5% after 48 hrs by poison food technique of Flack relative to control; assay type: functional
Trichoderma koningii [18] = test: Antifungal activity against Trichoderma koningii assessed as radial growth at 3% after 24 hrs by poison food technique of Flack relative to control; assay type: functional; in short: as §1
Trichoderma hamatum [19] = test: Antifungal activity against Trichoderma hamatum assessed as radial growth at 0.5% after 72 hrs by poison food technique of Flack relative to control; assay type: functional
Trichoderma koningii [20] = test: Antifungal activity against Trichoderma koningii assessed as radial growth at 0.5% after 24 hrs by poison food technique of Flack relative to control; assay type: functional; in short: as §1
Trichoderma hamatum [21] = test: Antifungal activity against Trichoderma hamatum assessed as radial growth at 7% after 24 hrs by poison food technique of Flack; assay type: functional, organism-based
In short: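 Poisoned-food method: acetone stock mixed into molten sterilized potato dextrose agar to final 0.5, 1, 3, 5 or 7%, poured into 90 mm plates. Plates were inoculated with a 9 mm mycelial disc from a 4-day-old pure culture and incubated at 25 ± 1 °C. Colony diameter (mm) was read every 24 h; mean of three replicates.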

Trichoderma hamatum [22] = test: Antifungal activity against Trichoderma hamatum assessed as radial growth at 0.5% after 48 hrs by poison food technique of Flack relative to control; assay type: functional
Trichoderma koningii [23] = test: Antifungal activity against Trichoderma koningii assessed as radial growth at 5% after 72 hrs by poison food technique of Flack relative to control; assay type: functional; in short: as §1
Trichoderma koningii [24] = test: Antifungal activity against Trichoderma koningii; assay type: functional
Aspergillus niger [25] = test: Antifungal activity against Aspergillus niger assessed as radial growth at 1% after 72 hrs by poison food technique of Flack relative to control; assay type: functional
Trichoderma hamatum [26] = test: Antifungal activity against Trichoderma hamatum assessed as radial growth at 3% after 24 hrs by poison food technique of Flack relative to control; assay type: functional
Trichoderma hamatum [27] = test: Antifungal activity against Trichoderma hamatum assessed as radial growth at 5% after 24 hrs by poison food technique of Flack relative to control; assay type: functional; in short: as §1
Trichoderma koningii [28] = test: Antifungal activity against Trichoderma koningii assessed as radial growth at 0.5% after 72 hrs by poison food technique of Flack relative to control; assay type: functional; in short: as §1
Aspergillus niger [29] = test: Antifungal activity against Aspergillus niger assessed as radial growth at 0.5% after 72 hrs by poison food technique of Flack relative to control; assay type: functional
Aspergillus niger [30] = test: Antifungal activity against Aspergillus niger assessed as radial growth at 7% after 24 hrs by poison food technique of Flack relative to control; assay type: functional
Trichoderma koningii [31] = test: Antifungal activity against Trichoderma koningii assessed as radial growth at 7% after 48 hrs by poison food technique of Flack relative to control; assay type: functional; in short: as §1
Aspergillus niger [32] = test: Antifungal activity against Aspergillus niger assessed as radial growth at 0.5% after 24 hrs by poison food technique of Flack relative to control; assay type: functional
Trichoderma hamatum [33] = test: Antifungal activity against Trichoderma hamatum; assay type: functional
Aspergillus niger [34] = test: Antifungal activity against Aspergillus niger assessed as radial growth at 3% after 24 hrs by poison food technique of Flack relative to control; assay type: functional
Trichoderma hamatum [35] = test: Antifungal activity against Trichoderma hamatum assessed as radial growth at 7% after 72 hrs by poison food technique of Flack relative to control; assay type: functional; in short: as §1
Trichoderma koningii [36] = test: Antifungal activity against Trichoderma koningii assessed as radial growth at 1% after 24 hrs by poison food technique of Flack relative to control; assay type: functional; in short: as §1
Trichoderma hamatum [37] = test: Antifungal activity against Trichoderma hamatum assessed as radial growth at 0.5% after 24 hrs by poison food technique of Flack relative to control; assay type: functional
Aspergillus niger [38] = test: Antifungal activity against Aspergillus niger assessed as radial growth at 1% after 24 hrs by poison food technique of Flack relative to control; assay type: functional
Trichoderma hamatum [39] = test: Antifungal activity against Trichoderma hamatum assessed as radial growth at 1% after 24 hrs by poison food technique of Flack relative to control; assay type: functional
Trichoderma hamatum [40] = test: Antifungal activity against Trichoderma hamatum assessed as radial growth at 3% after 72 hrs by poison food technique of Flack relative to control; assay type: functional
Trichoderma koningii [41] = test: Antifungal activity against Trichoderma koningii assessed as radial growth at 5% after 24 hrs by poison food technique of Flack relative to control; assay type: functional; in short: as §1
Trichoderma koningii [42] = test: Antifungal activity against Trichoderma koningii assessed as radial growth at 5% after 48 hrs by poison food technique of Flack relative to control; assay type: functional; in short: as §1
Trichoderma hamatum [43] = test: Antifungal activity against Trichoderma hamatum assessed as radial growth at 1% after 48 hrs by poison food technique of Flack relative to control; assay type: functional
Aspergillus niger [44] = test: Antifungal activity against Aspergillus niger; assay type: functional
Trichoderma koningii [45] = test: Antifungal activity against Trichoderma koningii assessed as radial growth at 1% after 48 hrs by poison food technique of Flack relative to control; assay type: functional; in short: as §1

CCOC(=O)C1=C(C)NC(=S)NC1c1ccc(N(C)C)cc1 (stereo not given)
inhibition (INH) (Trichoderma hamatum [1]): 13.9% | inhibition (INH) (Aspergillus niger [2]): 0% | inhibition (INH) (Trichoderma hamatum [3]): 100% | inhibition (INH) (Aspergillus niger [4]): 78.39% | inhibition (INH) (Trichoderma hamatum [5]): 100% | inhibition (INH) (Trichoderma koningii [6]): 91.1% | inhibition (INH) (Aspergillus niger [7]): 100% | inhibition (INH) (Trichoderma hamatum [8]): 74.44% | inhibition (INH) (Aspergillus niger [9]): 100% | inhibition (INH) (Trichoderma koningii [10]): 15.77% | inhibition (INH) (Aspergillus niger [11]): 100% | inhibition (INH) (Trichoderma koningii [12]): 18.75% | inhibition (INH) (Aspergillus niger [13]): 40% | inhibition (INH) (Aspergillus niger [14]): 100% | inhibition (INH) (Trichoderma koningii [15]): 0% | inhibition (INH) (Aspergillus niger [16]): 51.98% | inhibition (INH) (Aspergillus niger [17]): 0% | inhibition (INH) (Trichoderma koningii [18]): 41.69% | inhibition (INH) (Trichoderma hamatum [19]): 8.39% | inhibition (INH) (Trichoderma koningii [20]): 0% | Activity (Trichoderma hamatum [21]): Active | inhibition (INH) (Trichoderma hamatum [22]): 5.25% | inhibition (INH) (Trichoderma koningii [23]): 88.29% | MIC (Trichoderma koningii [24]): 0.025 µg/mL (≈ 0.0783 µM) | inhibition (INH) (Aspergillus niger [25]): 0% | inhibition (INH) (Trichoderma hamatum [26]): 75% | inhibition (INH) (Trichoderma hamatum [27]): 100% | inhibition (INH) (Trichoderma koningii [28]): 0% | inhibition (INH) (Aspergillus niger [29]): 0% | inhibition (INH) (Aspergillus niger [30]): 100% | inhibition (INH) (Trichoderma koningii [31]): 95.31% | inhibition (INH) (Aspergillus niger [32]): 0% | MIC (Trichoderma hamatum [33]): 0.025 µg/mL (≈ 0.0783 µM) | inhibition (INH) (Aspergillus niger [34]): 30% | inhibition (INH) (Trichoderma hamatum [35]): 97.57% | inhibition (INH) (Trichoderma koningii [36]): 3.84% | inhibition (INH) (Trichoderma hamatum [37]): 8.92% | inhibition (INH) (Aspergillus niger [38]): 13.6% | inhibition (INH) (Trichoderma hamatum [39]): 21.42% | inhibition (INH) (Trichoderma hamatum [40]): 40.39% | inhibition (INH) (Trichoderma koningii [41]): 92.3% | inhibition (INH) (Trichoderma koningii [42]): 86.21% | inhibition (INH) (Trichoderma hamatum [43]): 12.4% | MIC (Aspergillus niger [44]): 0.35 µg/mL (≈ 1.1 µM) | inhibition (INH) (Trichoderma koningii [45]): 0%
